Results from ChEMBL document CHEMBL1125106, “1-(Thienylalkyl)imidazole-2(3H)-thiones as potent competitive inhibitors of dopamine beta-hydroxylase” (J Med Chem, 1990).

Experiments:
[1] = DBH (dopamine beta-hydroxylase) activity expressed as Ki value determined by degree to which compound inhibited conversion of tyramine to octopamine
How it was run: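 Bovine adrenal medulla DBH, purified in-house (sp act. 44 µmol/min/mg). Incubated at 37 °C, atmospheric pressure, in 0.2 M acetate pH 5.5 with 10 mM ascorbate, 20 mM fumarate, […] and 1300 units catalase. Octopamine formed from tyramine measured by reverse-phase HPLC with fluorescence detection (ex 275, em 315 nm). Six inhibitor and four substrate concentrations tested, DMSO ≤3% final, duplicates; Ki from Dixon analysis.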

[2] = target: T1, Dopamine beta-hydroxylase (Bos taurus, UniProt P15101); assay: Inhibitory activity against bovine adrenal dopamine beta-hydroxylase (DBH)
T1 sequence (P15101 whole entry): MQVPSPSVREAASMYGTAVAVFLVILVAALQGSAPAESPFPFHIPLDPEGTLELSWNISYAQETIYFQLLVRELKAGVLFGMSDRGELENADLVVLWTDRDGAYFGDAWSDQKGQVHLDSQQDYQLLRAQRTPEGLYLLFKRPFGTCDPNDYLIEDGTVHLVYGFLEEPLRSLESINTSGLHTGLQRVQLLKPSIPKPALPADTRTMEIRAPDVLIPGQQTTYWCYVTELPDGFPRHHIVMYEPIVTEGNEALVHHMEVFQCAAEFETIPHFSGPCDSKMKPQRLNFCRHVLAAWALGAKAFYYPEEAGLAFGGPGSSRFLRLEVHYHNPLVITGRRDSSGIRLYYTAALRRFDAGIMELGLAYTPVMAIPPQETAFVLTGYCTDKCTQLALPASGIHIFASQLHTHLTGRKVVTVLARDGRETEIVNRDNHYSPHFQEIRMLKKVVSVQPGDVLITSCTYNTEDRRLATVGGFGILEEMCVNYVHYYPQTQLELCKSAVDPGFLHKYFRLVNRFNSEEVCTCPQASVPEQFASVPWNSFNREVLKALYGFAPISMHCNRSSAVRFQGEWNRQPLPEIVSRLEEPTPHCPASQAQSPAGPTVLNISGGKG
How it was run: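 Commercial bovine DBH, assayed by oxygen consumption on an oxygen electrode at 25.0 °C. Mixture contained 2 mM ascorbic acid, 10 mM sodium fumarate, catalase and 10 mM tyramine in 0.1 M sodium acetate pH 5.0. Rates corrected for nonenzymatic ascorbate oxidation. IC50 from duplicates in at least three separate experiments, mean ± SD.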

Rattus norvegicus [3] = assay: Mean arterial blood pressure was determined in SHR (spontaneous hypertensive rat) with control at a peroral dose of 50 mg/kg; type: functional; conditions: route oral
How it was run: (§1)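 Conscious SHR with a carotid catheter externalized at the nape, allowed about 48 h to recover from surgery. Dosed po at 09:00 with vehicle (50% PEG 400) or compound suspension, with treatments reversed the next day in a cross-over design. Mean arterial pressure recorded as 5 min averages and compared with vehicle by paired t test (mean ± SEM, p<0.05).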

Rattus norvegicus [4] = assay: Mean arterial blood pressure was determined in SHR (spontaneous hypertensive rat) with administration at peroral dose of 25 mg/kg; type: functional; conditions: route oral; how it was run: as §1
[5] = Antihypertensive activity as ability to increase tissue DA/NE ratio of mesenteric artery 6 hr after oral administration in fasted SHR (spontaneous hypertensive rat) at the dose of 25 mg/kg (po); type: functional
How it was run: (§2)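 Male fasted SHR given compound orally as a suspension in 50% PEG 400 (0.4 mL/100 g), or vehicle alone. Killed 6 h after dosing. Mesenteric artery homogenized in 0.2 M HClO4 with DTT, EGTA and DHBA internal standard. Catecholamines adsorbed on alumina, eluted with 0.1 M H3PO4, and DA and NE quantified by reverse-phase HPLC. Ratio reported as mean ± SD and compared with vehicle by 2-tailed t test.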

Rattus norvegicus [6] = assay: Mean arterial blood pressure was determined in SHR (spontaneous hypertensive rat) with administration at peroral dose of 50 mg/kg; type: functional; conditions: route oral; how it was run: as §1
Rattus norvegicus [7] = assay: Duration of activity of compound in SHR (spontaneous hypertensive rat) at the dose of 50 mg/kg (po); type: functional; how it was run: as §1
[8] = Antihypertensive activity was determined by its ability to increase DA/NE ratio of mesenteric artery 6 hr after oral administration in fasted SHR (spontaneous hypertensive rat) at the dose of 100 mg/kg (po); type: functional; how it was run: as §2
Rattus norvegicus [9] = assay: Duration of activity of compound in SHR (spontaneous hypertensive rat) at the dose of 100 mg/kg (po); type: functional; how it was run: as §1
Rattus norvegicus [10] = assay: Duration of activity of compound in SHR (spontaneous hypertensive rat) at the dose of 25 mg/kg (po); type: functional; how it was run: as §1
Rattus norvegicus [11] = assay: Mean arterial blood pressure was determined in SHR (spontaneous hypertensive rat) with administration at the dose of 100 mg/kg (po); type: functional; how it was run: as §1
Rattus norvegicus [12] = assay: Mean arterial blood pressure was determined in SHR (spontaneous hypertensive rat) with control at a peroral dose of 25 mg/kg; type: functional; conditions: route oral; how it was run: as §1
Rattus norvegicus [13] = assay: Mean arterial blood pressure was determined in SHR (spontaneous hypertensive rat) with control at a peroral dose of 100 mg/kg; type: functional; conditions: route oral; how it was run: as §1
[14] = Antihypertensive activity was determined by its ability to increase DA/NE ratio of mesenteric artery 6 hr after oral administration in fasted SHR at the dose of 50 mg/kg (po); type: functional; how it was run: as §2
[15] = Antihypertensive activity determined as ability to increase tissue DA/NE ratio of mesenteric artery 6 hr after oral administration in fasted SHR (spontaneous hypertensive rat); type: functional; how it was run: as §2

Ki [1] [nM] | IC50 [2] [nM] | SMILES | further results
480 | 1900 | Sc1nccn1CCCc1cccs1 | 
60 | 210 | Fc1cc(F)cc(Cn2cc[nH]c2=S)c1 | 
 | 6300 | S=c1[nH]ccn1Cc1ccco1 | 
740 | 4800 | Sc1nccn1Cc1cccs1 | 
25.5 | 114 | Sc1nccn1CCc1cccs1 | Mean arterial blood pressure (Rattus norvegicus [3]): 172 mmHg; Mean arterial blood pressure (Rattus norvegicus [4]): 137 mmHg; DA/NE ratio [5]: 0.214; Mean arterial blood pressure (Rattus norvegicus [6]): 137 mmHg; Duration (Rattus norvegicus [7]): 8 h; DA/NE ratio [8]: 0.333; Duration (Rattus norvegicus [9]): 20 h; Duration (Rattus norvegicus [10]): <1 h; Mean arterial blood pressure (Rattus norvegicus [11]): 126 mmHg; Mean arterial blood pressure (Rattus norvegicus [12]): 148 mmHg; Mean arterial blood pressure (Rattus norvegicus [13]): 170 mmHg; DA/NE ratio [14]: 0.269; DA/NE ratio [15]: 0.072

Second part, the molecule before the results:

SMILES | Ki [1] [nM] | IC50 [2] [nM] | further results
Cc1ccc(CCn2ccnc2S)s1 | 160 | 491 | 
Sc1nccn1CCCCc1cccs1 | 1400 | 3600 | 
Sc1nccn1CCc1ccsc1 | 25 | 130 | 
Sc1nccn1Cc1ccc(Cl)s1 |  | 1000 | 
Fc1ccc(Cn2ccnc2S)s1 |  | 4600 | 
Sc1nccn1Cc1ccsc1 |  | 5300 | 
